# Compound activity as filed in PubChem BioAssay.
# Shown are actives, neighbours in structure and some others; about 2.5% of the full set was active somewhere.
# NadD inh: NadD (S. aureus) enzyme inhibition. purified NadD enzyme, colorimetric absorbance read-out. inhibition, % at 20 µM. actives 0.78% (n = 360,000); in the data active = inhibition above about 26%
# GalR3 antag: antagonists of human GalR3 | actives 0.44% (n = 360,000) | O60755 | AID 651719 | HEK293 GalR3-CNG cAMP membrane potential fluorescence; galR3 body fused to GalR1 C-terminus | inhibition, % at 3 µM;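 active = inhibition above the screen-wide average plus 3 SD, cut at about 13% in these data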;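 also: forskolin and galanin both at EC90 stimulate the cells; cAMP rise reported by CNG channel membrane potential dye signal; 0% = forskolin plus galanin with DMSO and 100% = forskolin alone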
# Target sequence (O60755 1-299 limits assumed): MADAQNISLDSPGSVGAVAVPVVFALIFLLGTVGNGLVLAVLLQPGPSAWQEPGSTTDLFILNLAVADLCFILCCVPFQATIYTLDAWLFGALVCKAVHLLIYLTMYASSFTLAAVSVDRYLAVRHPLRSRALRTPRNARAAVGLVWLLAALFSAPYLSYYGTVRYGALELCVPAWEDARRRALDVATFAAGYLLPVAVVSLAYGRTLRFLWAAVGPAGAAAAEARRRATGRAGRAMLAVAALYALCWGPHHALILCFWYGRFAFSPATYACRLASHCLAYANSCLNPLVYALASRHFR
# NR2E3 ag-1: NR2E3 (human) agonism | Q9Y5X4 | inhibition of corepressor binding, % at 4.78 µM | actives 0.12% (n = 320,000) | GST-NR2E3/biotin-RetCOR TR-FRET, 1536-well;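 active = percent inhibition above the cutoff of mean plus 3 SD of all tested compounds, set per screening campaign, cut at about 20% in these data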;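 also: 0% = DMSO wells and 100% = biotin wells as full block of FRET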
#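 System: GST-NR2E3 and biotin-RetCOR proteins; probe or stimulus: 7 nM biotin-RetCOR; doses: compound at 4.8 µM, single dose; schedule: Compound–protein incubation for 5 h at 4 °C; detection: time-resolved FRET; read-out: percent inhibition; controls: biotin wells as high control, 0.6% DMSO wells as low control; format: 1536-well plates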
# MsrA inh: bovine MsrA inhibition; purified bovine MsrA, absorbance read-out; AID 651718; actives 0.75% (n = 360,000); inhibition, % at 15.5 µM;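 also: 0% = vehicle wells with enzyme and 100% = reference inhibitor wells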
# MsrA act: activators of bovine methionine sulfoxide reductase A; purified bovine MsrA, absorbance read-out; activation, % at 10.6 µM; actives 0.3% (n = 360,000); AID 602163; in the data active = activation above about 7.5%;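 also: 0% = vehicle and 100% = reference activator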
# NR2E3 ag-2: agonists of human NR2E3 nuclear receptor. inhibition of corepressor binding, % at 3.98 µM. actives 0.35% (n = 360,000). CHO-S Gal4-NCOR/VP16-NR2E3 two-hybrid, luciferase;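 active = inhibition above the mean of all tested compounds plus 3 SD, cut at about 70% in these data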;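 also: 0% = DMSO with NR2E3 transfected cells and 100% = cells lacking NR2E3 construct; higher means lower luciferase signal from less NR2E3 corepressor binding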
# MsrA conf: bovine MsrA inhibition, confirmed; inhibition, % at 15.5 µM; purified bovine MsrA, absorbance read-out; AID 651822; actives 41% (n = 2,300); shares compounds with MsrA inh;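 also: coupled to thioredoxin reductase with NADPH and selenocystamine and DMSO as substrate; 0% = vehicle only and 100% = full effect of reference inhibitor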
# The depositor's hits bear a star; / = no result given. Rule as the data show it, unless noted: active = inhibition above about 4.5%; inactive = the rest.
SMILES,NadD inh,GalR3 antag,NR2E3 ag-1,MsrA inh,MsrA act,NR2E3 ag-2,MsrA conf
CC(/C=N/NC(=O)c1sc(N)nc1C)=C\c1ccccc1,-1,-3,-2,6.7*,-4,-72,4
Brc1cc(Br)c2nc3c(cc2c1)CCC3,-7,-13,18,2,-2,-39,/
Cc1cc(=O)oc(C)c1C(=O)NCCC(C)C,-4,-6,-1,5.5*,-6,-16,5.0*
Cc1ccc2nc(-c3ccc(N)cc3)sc2c1,-3,4,2,0,-5,-130,/
CN(C)CCNC(=O)c1cccc2nc3cccc(F)c3nc12,0,-3,/,2,1,-110,/
O=C(NC(=S)Nc1ccccc1N1CCOCC1)c1ccco1,0,6,-4,8.0*,-2,-5,4
O=c1[nH]c(=S)[nH]c2c1[C@H](CCc1cccc(Cl)c1)O[C@H](C1CCCC1)C2,14,-3,/,-1,-1,-6,/
CCCCN(C(C)=O)c1c(CC)nc2ccc(C(=O)NCc3cccs3)cn12,3,-8,/,1,-2,7,/
COc1cc2nc(=S)n3[nH]c(CCn4c(C)nc5ccccc54)nc3c2cc1OC,12,0,-7,0,0,-22,/
O=C(O)c1cccc(Cn2c(Cl)c(/C=N/NC(=O)c3ccccc3)sc2=O)c1,-2,0,-5,5.7*,-4,-6,5.1*
Cc1nonc1C(=O)N/N=C/c1ccc(O)cc1O,-1,1,2,5.1*,-3,-8,3
COCCCN=C1NN=C(c2cc(C)n(-c3ccccc3F)c2C)CS1,-5,-6,-2,0,-11,-41,/
Cc1cccc(N2CCN(c3ccc4cc(S(=O)(=O)N5CCCCC5)ccc4n3)CC2C)c1 (stereo not given),28,1,0,1,-1,-7,/
c1ccc(-c2ccc(-c3ccccn3)nn2)nc1,/,0,-4,0,/,/,/
O=C(/C=C1\OCc2cc(OCc3ccccc3)ccc21)OCc1ccccc1,/,-7,/,1,/,/,/
N#CCn1c(Cc2ccccc2)nc2ccccc2c1=O,-2,-10,/,0,-1,-17,/
COCCn1c(=S)[nH]c2sc3c(c2c1=O)CCCC3,2,-10,10,5.5*,3,-5,3
CC1=NNC(=O)C1CCC(=O)N/N=C/c1ccc(Cl)cc1 (stereo not given),-2,1,4,0,2,-4,/
CN1CCN(CCCNC(=O)c2ccc(/C=C3\Sc4ccccc4N(Cc4ccc(F)cc4)C3=O)cc2)CC1,-4,-5,/,0,-2,15,/
Cc1ccc(C)c(NC(=O)/C(C#N)=C/c2ccc[nH]2)c1,-5,2,1,9.3*,-6,12,11*
CC(=O)c1ccc(N2CCN(C(=O)c3ccc(Cn4c(=S)[nH]c5ccc(N6CCOCC6)cc5c4=O)cc3)CC2)cc1,11,-1,2,5.0*,-5,-63,4.8*
CCN(CC)c1ccc(/C=N/NC(=O)Cc2ccc(OC)c(OC)c2)cc1,-4,-4,-4,5.2*,-7,2,2
CC(C)(C)NC(=O)C1CCCN(S(=O)(=O)c2cccc3cccnc23)C1 (stereo not given),2,1,0,1,-2,4,/
C=CCNc1nc(N)c([N+](=O)[O-])c(NCCO)n1,4,-1,1,5.0*,-5,-5,4.8*
O=C(N=Nc1c(O)[nH]c2ccccc12)c1ccco1,-6,-3,0,6.8*,-9,-164,5.0*
SMILES,NadD inh,GalR3 antag,NR2E3 ag-1,MsrA inh,MsrA act,NR2E3 ag-2,MsrA conf
CCCc1n[nH]c2c1/C(=N\OCC)CC(C)(C)C2,-2,-6,4,4.8*,-1,-7,2
COc1ccc(-c2cc3ccc(OCC(N)=O)cc3oc2=O)cc1OC,-6,-6,2,5.6*,-8,-2,1
O=C(c1ccc2c(=O)n(-c3ccccc3)c(=O)[nH]c2c1)N1CCN(c2ccc(F)cc2)CC1,8,-6,-1,0,2,3,/
COc1ccc(CC(=O)N/N=C/C=C/c2ccc3c(c2)OCO3)cc1OC,2,-9,-6,5.9*,-6,14,4
COc1ccc(-c2cc(=O)oc3c(C)c(OC(C)C(=O)Nc4ccc(CN5CCOCC5)cc4)ccc23)cc1 (stereo not given),-2,-8,0,1,0,0,/
CCCCOc1ccc(C(=O)N/C(=C/C=C/c2ccccc2)C(=O)O)cc1,7,0,3,6.8*,-2,-77,3
COC(=O)N1[C@H](C)C=C[C@]1(Cc1ccccc1)C(=O)NCCCNc1ncc(C(F)(F)F)cc1Cl,-7,-3,2,37*,-1,-8,37*
COc1ccc(/C=C/C(=O)c2ccncc2)c2ccccc12,4,-4,-2,8.3*,0,-13,-1
O=C(Nc1ccc2c(c1)OCO2)c1c(Cl)nc2sccn12,2,-2,0,10*,1,-101,3
O=C(Nc1ccc(Cl)c([N+](=O)[O-])c1)c1ccco1,-8,-8,-1,1,-3,-33,/
N#C/C(=N\O)c1nc2ccccc2s1,9,-5,4,4.7*,-7,-13,3
N#C/C(=C/c1cccs1)c1ccccn1,-3,3,0,5.1*,-5,-40,5.4*
O=[N+]([O-])c1cccc(-c2ccc(/C=N/NC(=S)Nc3cccc(F)c3)o2)c1,18,-6,-1,2,-8,12,/
C=CCNc1sc(C(=O)C2CC2)c(N)c1C#N,1,0,-1,6.4*,-8,-8,4.8*
O=[N+]([O-])c1ccc(Sc2nnnn2-c2ccccc2)nc1,/,-3,/,4.8*,/,/,2
O=C1NCCN1C(=O)c1cccc(Cl)c1,-7,-2,-3,12*,0,-1,9.9*
C[C@H](CO)N1C[C@H](C)[C@@H](CN(C)Cc2ccc(C(=O)O)cc2)Oc2c(NS(=O)(=O)c3ccccc3)cccc2C1=O,-6,-4,/,0,-3,-28,/
O=C(O)/C(=C\c1ccc(Cl)cc1)c1ccc(S(=O)(=O)N2CCCC2)s1,2,-4,2,0,-15,-15,/
CCOc1ccccc1CN1CCNC(=O)C1CC(=O)N(C)CCc1cnn(C)c1 (stereo not given),5,-9,-1,-1,-1,-29,/
